This note sets out measurements from ChEMBL document CHEMBL1148918, “New pseudopterosin and seco-pseudopterosin diterpene glycosides from two Colombian isolates of Pseudopterogorgia elisabethae and their diverse biological activities” (J Nat Prod, 2004).

In brackets after ≈: the same amount, converted by molar mass.

Assay [1] in a line: (§1) Antiinflammatory activity in LPS-stimulated rat neonatal microglia assessed as inhibition of PMA-induced TXB2 production preincubated 15 mins prior to PMA challenge. The class given is functional, cell-based. In a few lines:
(§2)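 Neonatal rat microglia, 2 × 10^5 cells/well, primed 17 h with LPS (0.3 ng/mL) in DMEM + 10% FBS + penicillin/streptomycin at 35.9 °C, 5% CO2. Cells washed with warm HBSS, given compound (0.01-10 µM) or DMSO vehicle for 15 min, then PMA (1 µM). Triplicate wells, two independent experiments.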

The test system of assay [2] is Microglia. The assay is described as §1. Type of assay: functional, cell-based. In a few lines:
as §2

Assay [3] deals with Mycobacterium tuberculosis. Description: Antimycobacterial activity against Mycobacterium tuberculosis H37Rv at 6.25 ug/mL. Type of assay: functional.
A short description of assay [4]: (§3) Antiinflammatory activity in LPS-stimulated rat neonatal microglia assessed as drug level causing 50% PMA-induced LDH release preincubated 15 mins prior to PMA challenge by spectrophotometry. Type of assay: functional. The essentials:
as §2

Assay [5] concerns Microglia. Described as §3. The class given is functional. In a few lines:
as §2

Assay [6] is described as follows: (§4) Antiinflammatory activity in LPS-stimulated rat neonatal microglia assessed as inhibition of PMA-induced superoxide anion production preincubated 15 mins prior to PMA challenge. Type of assay: functional, cell-based. The essentials:
as §2

The test system of assay [7] is Microglia. Described as §4. The class given is functional, cell-based. The essentials: as §2
For assay [8], the system named is MCF7. Description: Cytotoxicity against human MCF7 cells relative to control. The class given is functional. Also noted: concentration or dose not given beside the values. The essentials:
(§5)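 One-dose primary screen on a three-line panel (MCF-7, NCI-H460, SF268). Growth of treated cells given as percent of untreated controls.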

In assay [9] the test system is NCI-H460. Briefly: Cytotoxicity against human NCI-H460 cells relative to control. Type of assay: functional. Also noted: concentration or dose not given beside the values. The essentials:
as §5

Assay [10] concerns Plasmodium falciparum. Description: Antimalarial activity against chloroquine-resistant Plasmodium falciparum W2 after 48 hrs by fluorimetry. The class given is functional, organism-based. As to conditions: W2, 48 h.
In assay [11] the test system is SF-268. Description: Cytotoxicity against human SF268 cells relative to control. Type of assay: functional. Also noted: concentration or dose not given beside the values. The essentials: as §5
The nature of assay [12]: Cytotoxicity against human NCI60 cells. The class given is functional.
The test system of assay [13] is Human alphaherpesvirus 1. Briefly: Antiviral activity against HSV1. The class given is functional, organism-based.
Assay [14] deals with Human alphaherpesvirus 3. Briefly: Antiviral activity against VZV. Type of assay: functional, organism-based.
Assay [15] deals with Human betaherpesvirus 5. Description: Antiviral activity against HCMV. Type of assay: functional, organism-based.
For assay [16], the system named is Human alphaherpesvirus 2. Briefly: Antiviral activity against HSV2. The class given is functional, organism-based.

By IC50 is commonly meant the concentration that gives 50% inhibition. By inhibition is commonly meant how much of the control response was suppressed. Turning to `CC(=O)O[C@@H]1[C@@H](Oc2c(C)cc3c(c2O)[C@@H](C)CC[C@@H]3[C@@H](C)CCC=C(C)C)OC[C@@H](O)[C@H]1O`, the IC50 in [1] and in [6] was above 10 µM each time. Moreover, the Activity result in [2] is “Dose-dependent effect”; in assay [4] it was 10 µM; in assay [5], “Dose-dependent effect”; in [7], “Dose-dependent effect”. The inhibition at 6.25 µg/mL in [3] turned out to be 37%.

In the case of `CC(=O)O[C@@H]1CO[C@H](Oc2c(C)cc3c(c2O)[C@@H](C)CC[C@@H]3[C@@H](C)CCC=C(C)C)[C@@H](O)[C@@H]1O`, the IC50 in assay [1] and in assay [6] was above 10 µM throughout. Moreover, the Activity result in [2] was “Dose-dependent effect”; in assay [4], 3.6 µM; in assay [5], “Dose-dependent effect”; in assay [7], “Dose-dependent effect”. This molecule showed an inhibition at 6.25 µg/mL in assay [3] of 25%.

As for `CC(=O)O[C@H]1[C@H](O)[C@H](Oc2c(C)c3c4c(c2O)[C@@H](C)CC[C@@H]4[C@@H](C)C[C@H]3C=C(C)C)O[C@@H](C)[C@H]1O` [PSEUDOPTEROSIN Q], the Activity is 103% in [8]; 101% in assay [9]; “Dose-dependent effect” in [2]; 107% in assay [11]; 3.4 µM in assay [4]; “Dose-dependent effect” in [5]. Also, the Activity entry in assay [7] is “Dose-dependent effect”. Also, the IC50 was determined as 4.7 µM in assay [1], 15 µg/mL (≈ 30.7 µM) in assay [10] and 11.2 µM in assay [6]. This molecule also displayed an inhibition at 6.25 µg/mL in [3] of 37%.

As for `CC(=O)O[C@@H]1[C@@H](Oc2c(C)c3c4c(c2O)[C@@H](C)CC[C@@H]4[C@@H](C)C[C@H]3C=C(C)C)OC[C@@H](OC(C)=O)[C@H]1O` [PSEUDOPTEROSIN X], the IC50 is above 10 µM in [1] and 10 µM in [6]. Moreover, the Activity result in assay [2] is “Dose-dependent effect”; in assay [4], 2.35 µM; in [5], “Dose-dependent effect”; in assay [7], “Dose-dependent effect”.

What is called GI50 is the concentration giving 50% growth inhibition. Regarding `CC(=O)O[C@@H]1CO[C@H](Oc2c(C)c3c4c(c2O)[C@@H](C)CC[C@@H]4[C@@H](C)C[C@H]3C=C(C)C)[C@@H](O)[C@@H]1O` [PSEUDOPTEROSIN U], the Activity in assay [8] was 0%; in assay [9], 0%; in [2] it was “Dose-dependent effect”; in assay [11] it was 0%; in assay [4], 0.7 µM; in assay [5], “Dose-dependent effect”. Also, the Activity result in assay [7] is “Dose-dependent effect”. The figures for the IC50 in [1], in [10] and in assay [6] were above 10 µM, 19 µg/mL (≈ 40 µM) and 14.7 µM, respectively. Besides, in [12], the GI50 was 20 µM. Further, the inhibition at 6.25 µg/mL in assay [3] came to 43%.

As for `CC(=O)O[C@H]1[C@H](O)[C@@H](Oc2c(C)c3c4c(c2O)[C@@H](C)CC[C@@H]4[C@@H](C)C[C@H]3C=C(C)C)OC[C@H]1O` [PSEUDOPTEROSIN V], the Activity is 0% in assay [8]; 0% in assay [9]; “Dose-dependent effect” in assay [2]; 0% in assay [11]; 2.2 µM in [4]; “Dose-dependent effect” in assay [5]. For the same molecule, the Activity entry in assay [7] is “Dose-dependent effect”. Moreover, the IC50 in [1] was above 10 µM; in [10], 1 µg/mL (≈ 2.11 µM); in assay [6], above 10 µM. The GI50 in assay [12] is 20 µM. Moreover, in assay [3], testing at 6.25 µg/mL gave an inhibition of 25%.

Broadly, the EC50 is the midpoint of the concentration-response curve. Take `CC(=O)O[C@H]1[C@@H](O)[C@H](O)[C@H](Oc2c(C)c3c4c(c2O)[C@@H](C)CC[C@@H]4[C@@H](C)C[C@H]3C=C(C)C)O[C@H]1C` [PSEUDOPTEROSIN P]: the Activity in assay [8] was 0%; in assay [9], 0%; in [2], “Dose-dependent effect”; in assay [11], 0%; in assay [4], 0.6 µM; in assay [5], “Dose-dependent effect”. The Activity entry in assay [7] was “Dose-dependent effect”. Further, the IC50 was above 10 µM in assay [1], 12 µg/mL (≈ 24.6 µM) in [10] and above 10 µM in assay [6]. For the same molecule, the EC50 in assay [13] came to 2.9 µM; in assay [14], 2.6 µM; in assay [15] it was 2.9 µM; in assay [16], 2.9 µM. This molecule also returned a GI50 in assay [12] of 1.7 µM. The molecule further yielded an inhibition at 6.25 µg/mL in assay [3] of 76%.

`CC(=O)O[C@H]1[C@H](O)[C@@H](Oc2c(C)c3c4c(c2O)[C@@H](C)CC[C@@H]4[C@@H](C)C[C@H]3C=C(C)C)OC[C@H]1OC(C)=O` [PSEUDOPTEROSIN W]: the Activity was 0% in [8]; 0% in assay [9]; “Dose-dependent effect” in [2]; 0% in assay [11]; 10 µM in assay [4]; “Dose-dependent effect” in assay [5]. Moreover, the Activity result in assay [7] is “Dose-dependent effect”. Further, the IC50 in [1] and in [6] was above 10 µM each time.

Regarding `Nc1nc2c(ncn2COCCO)c(=O)[nH]1` [ACYCLOVIR], the EC50 in assay [13] and in assay [16] was 0.95 µM in each case.
